According to ChEMBL document CHEMBL1629614, “Inhibition of methionyl-tRNA synthetase by REP8839 and effects of resistance mutations on enzyme activity” (Antimicrob Agents Chemother, 2009):
Positions count from the first letter of the chain named. Names and notes keep the numbering of the source.

What was measured:
[1] = compound: C=C(F)c1sc(CNCCCNc2cc(=O)c3ccccc3[nH]2)c(C)c1Br; assay: Activity of Staphylococcus aureus MetRS G54S mutant by ATP:PPi exchange assay in presence of methionine
Summary of the method: (§1)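 Purified S. aureus MetRS (wild type or mutant; E. coli-expressed, ammonium sulfate cut, anion exchange) at 30 nM. ATP:PPi exchange at 30°C in 100 mM Tris-HCl pH 8.0, 5–10 mM Mg acetate, 80 mM KCl, 2.5 mM DTT, [32P]PPi plus cold PPi equal to ATP. Quenched with EDTA over 1–10 min, PEI-cellulose TLC, phosphorimager. Initial velocities versus varied ATP or methionine fit to Michaelis-Menten.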

[2] = compound: C=C(F)c1sc(CNCCCNc2cc(=O)c3ccccc3[nH]2)c(C)c1Br; assay: Ratio of Kcat to Km for Staphylococcus aureus MetRS G54S mutant in presence of methionine
Summary of the method: (§2)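 Purified recombinant S. aureus MetRS (30 nM) was assayed by ATP:PPi exchange at 30°C in Tris pH 8.0 with Mg acetate, KCl and DTT. [32P]PPi was matched to ATP, and ATP or methionine was varied. Time points from 1 to 10 min were quenched with EDTA, separated by PEI-cellulose TLC and read by phosphorimager. Initial rates were fitted to Michaelis-Menten.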

[3] = compound: C=C(F)c1sc(CNCCCNc2cc(=O)c3ccccc3[nH]2)c(C)c1Br; assay: Ratio of Kcat to Km for Staphylococcus aureus MetRS G54S mutant in presence of tRNA
Summary of the method: (§3)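 Purified recombinant S. aureus MetRS was assayed by tRNA aminoacylation at 30°C for 1 to 7.5 min to obtain initial rates. Buffer was Tris pH 8.0 with Mg acetate, 2.5 mM ATP, KCl, DTT, BSA, [3H]methionine and crude E. coli tRNA. Reactions were EDTA-stopped, and charged tRNA was read by scintillation proximity with polylysine beads at pH 2.0.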

[4] = compound: C=C(F)c1sc(CNCCCNc2cc(=O)c3ccccc3[nH]2)c(C)c1Br; assay: Ratio of Kcat to Km for Staphylococcus aureus MetRS G54S mutant in presence of ATP; summary of the method: as §2
[5] = compound: C=C(F)c1sc(CNCCCNc2cc(=O)c3ccccc3[nH]2)c(C)c1Br; assay: Activity of streptococcus aureus MetRS G54S mutant by scintillation proximity assay in presence of tRNA; settings: Staphylococcus aureus
[6] = compound: C=C(F)c1sc(CNCCCNc2cc(=O)c3ccccc3[nH]2)c(C)c1Br; assay: Activity of Staphylococcus aureus MetRS G54S mutant by ATP:PPi exchange assay in presence of ATP; summary of the method: as §1
[7] = compound: C=C(F)c1sc(CNCCCNc2cc(=O)c3ccccc3[nH]2)c(C)c1Br; assay: Activity of Staphylococcus aureus MetRS G54A, A64P mutant by ATP:PPi exchange assay in presence of methionine; summary of the method: as §1
[8] = compound: C=C(F)c1sc(CNCCCNc2cc(=O)c3ccccc3[nH]2)c(C)c1Br; assay: Ratio of Kcat to Km for Staphylococcus aureus MetRS G54A A64P mutant in presence of ATP; summary of the method: as §2
[9] = compound: C=C(F)c1sc(CNCCCNc2cc(=O)c3ccccc3[nH]2)c(C)c1Br; assay: Activity of Staphylococcus aureus MetRS G54A, A64P mutant by ATP:PPi exchange assay in presence of ATP; summary of the method: as §1
[10] = compound: C=C(F)c1sc(CNCCCNc2cc(=O)c3ccccc3[nH]2)c(C)c1Br; assay: Activity of streptococcus aureus MetRS G54A, A64P mutant by scintillation proximity assay in presence of tRNA; settings: Staphylococcus aureus
[11] = compound: C=C(F)c1sc(CNCCCNc2cc(=O)c3ccccc3[nH]2)c(C)c1Br; assay: Ratio of Kcat to Km for Staphylococcus aureus MetRS G54A A64P mutant in presence of tRNA; summary of the method: as §3
[12] = compound: C=C(F)c1sc(CNCCCNc2cc(=O)c3ccccc3[nH]2)c(C)c1Br; assay: Ratio of Kcat to Km for Staphylococcus aureus MetRS G54A A64P mutant in presence of methionine; summary of the method: as §2
[13] = compound: C=C(F)c1sc(CNCCCNc2cc(=O)c3ccccc3[nH]2)c(C)c1Br; assay: Ratio of Kcat to Km for Staphylococcus aureus MetRS I57N G54S mutant in presence of tRNA; summary of the method: as §3
[14] = compound: C=C(F)c1sc(CNCCCNc2cc(=O)c3ccccc3[nH]2)c(C)c1Br; assay: Activity of streptococcus aureus MetRS I57N, G54S mutant by scintillation proximity assay in presence of tRNA; settings: Staphylococcus aureus
[15] = compound: C=C(F)c1sc(CNCCCNc2cc(=O)c3ccccc3[nH]2)c(C)c1Br; assay: Activity of Staphylococcus aureus MetRS I57N, G54S mutant by ATP:PPi exchange assay in presence of ATP; summary of the method: as §1
[16] = compound: C=C(F)c1sc(CNCCCNc2cc(=O)c3ccccc3[nH]2)c(C)c1Br; assay: Ratio of Kcat to Km for Staphylococcus aureus MetRS I57N G54S mutant in presence of methionine; summary of the method: as §2
[17] = compound: C=C(F)c1sc(CNCCCNc2cc(=O)c3ccccc3[nH]2)c(C)c1Br; assay: Activity of Staphylococcus aureus MetRS I57N, G54S mutant by ATP:PPi exchange assay in presence of methionine; summary of the method: as §1
[18] = compound: C=C(F)c1sc(CNCCCNc2cc(=O)c3ccccc3[nH]2)c(C)c1Br; assay: Ratio of Kcat to Km for Staphylococcus aureus MetRS I57N G54S mutant in presence of ATP; summary of the method: as §2
[19] = compound: C=C(F)c1sc(CNCCCNc2cc(=O)c3ccccc3[nH]2)c(C)c1Br; assay: Ratio of Kcat to Km for Staphylococcus aureus MetRS I57N I238F mutant in presence of tRNA; summary of the method: as §3
[20] = compound: C=C(F)c1sc(CNCCCNc2cc(=O)c3ccccc3[nH]2)c(C)c1Br; assay: Ratio of Kcat to Km for Staphylococcus aureus MetRS I57N I238F mutant in presence of ATP; summary of the method: as §2
[21] = compound: C=C(F)c1sc(CNCCCNc2cc(=O)c3ccccc3[nH]2)c(C)c1Br; assay: Ratio of Kcat to Km for Staphylococcus aureus MetRS I57N I238F mutant in presence of methionine; summary of the method: as §2
[22] = compound: C=C(F)c1sc(CNCCCNc2cc(=O)c3ccccc3[nH]2)c(C)c1Br; assay: Activity of Staphylococcus aureus MetRS I57N, I238F mutant by ATP:PPi exchange assay in presence of methionine; summary of the method: as §1
[23] = compound: C=C(F)c1sc(CNCCCNc2cc(=O)c3ccccc3[nH]2)c(C)c1Br; assay: Activity of Staphylococcus aureus MetRS I57N, I238F mutant by ATP:PPi exchange assay in presence of ATP; summary of the method: as §1
[24] = compound: C=C(F)c1sc(CNCCCNc2cc(=O)c3ccccc3[nH]2)c(C)c1Br; assay: Activity of streptococcus aureus MetRS I57N, I238F mutant by scintillation proximity assay in presence of tRNA; settings: Staphylococcus aureus
[25] = compound: C=C(F)c1sc(CNCCCNc2cc(=O)c3ccccc3[nH]2)c(C)c1Br; assay: Activity of Staphylococcus aureus MetRS I57N, A247E mutant by ATP:PPi exchange assay in presence of ATP; summary of the method: as §1
[26] = compound: C=C(F)c1sc(CNCCCNc2cc(=O)c3ccccc3[nH]2)c(C)c1Br; assay: Ratio of Kcat to Km for Staphylococcus aureus MetRS I57N A247E mutant in presence of ATP; summary of the method: as §2
[27] = compound: C=C(F)c1sc(CNCCCNc2cc(=O)c3ccccc3[nH]2)c(C)c1Br; assay: Activity of streptococcus aureus MetRS I57N, A247E mutant by scintillation proximity assay in presence of tRNA; settings: Staphylococcus aureus
[28] = compound: C=C(F)c1sc(CNCCCNc2cc(=O)c3ccccc3[nH]2)c(C)c1Br; assay: Ratio of Kcat to Km for Staphylococcus aureus MetRS I57N A247E mutant in presence of methionine; summary of the method: as §2
[29] = compound: C=C(F)c1sc(CNCCCNc2cc(=O)c3ccccc3[nH]2)c(C)c1Br; assay: Ratio of Kcat to Km for Staphylococcus aureus MetRS I57N A247E mutant in presence of tRNA; summary of the method: as §3
[30] = compound: C=C(F)c1sc(CNCCCNc2cc(=O)c3ccccc3[nH]2)c(C)c1Br; assay: Activity of Staphylococcus aureus MetRS I57N, A247E mutant by ATP:PPi exchange assay in presence of methionine; summary of the method: as §1
[31] = compound: C=C(F)c1sc(CNCCCNc2cc(=O)c3ccccc3[nH]2)c(C)c1Br; assay: Activity of Staphylococcus aureus MetRS I57N, V242F mutant by ATP:PPi exchange assay in presence of ATP; summary of the method: as §1
[32] = compound: C=C(F)c1sc(CNCCCNc2cc(=O)c3ccccc3[nH]2)c(C)c1Br; assay: Activity of streptococcus aureus MetRS I57N, V242F mutant by scintillation proximity assay in presence of tRNA; settings: Staphylococcus aureus
[33] = compound: C=C(F)c1sc(CNCCCNc2cc(=O)c3ccccc3[nH]2)c(C)c1Br; assay: Ratio of Kcat to Km for Staphylococcus aureus MetRS I57N V242F mutant in presence of methionine; summary of the method: as §2
[34] = compound: C=C(F)c1sc(CNCCCNc2cc(=O)c3ccccc3[nH]2)c(C)c1Br; assay: Ratio of Kcat to Km for Staphylococcus aureus MetRS I57N V242F mutant in presence of tRNA; summary of the method: as §3
[35] = compound: C=C(F)c1sc(CNCCCNc2cc(=O)c3ccccc3[nH]2)c(C)c1Br; assay: Activity of Staphylococcus aureus MetRS I57N, V242F mutant by ATP:PPi exchange assay in presence of methionine; summary of the method: as §1
[36] = compound: C=C(F)c1sc(CNCCCNc2cc(=O)c3ccccc3[nH]2)c(C)c1Br; assay: Ratio of Kcat to Km for Staphylococcus aureus MetRS I57N V242F mutant in presence of ATP; summary of the method: as §2

B1: Methionine--tRNA ligase (Staphylococcus aureus subsp. aureus MW2), Q8NY00 G54S (protein)
chain: MAKETFYITTPIYYPSGNLHIGHAYSTVAGDVIARYKRMQGYDVRYLTGTDEHSQKIQEKAQKAGKTEIEYLDEMIAGIKQLWAKLEISNDDFIRTTEERHKHVVEQVFERLLKQGDIYLGEYEGWYSVPDETYYTESQLVDPQYENGKIIGGKSPDSGHEVELVKEESYFFNISKYTDRLLEFYDQNPDFIQPPSRKNEMINNFIKPGLADLAVSRTSFNWGVHVPSNPKHVVYVWIDALVNYISALGYLSDDESLFNKYWPADIHLMAKEIVRFHSIIWPILLMALDLPLPKKVFAHGWILMKDGKMSKSKGNVVDPNILIDRYGLDATRYYLMRELPFGSDGVFTPEAFVERTNFDLANDLGNLVNRTISMVNKYFDGELPAYQGPLHELDEEMEAMALETVKSYTESMESLQFSVALSTVWKFISRTNKYIDETTPWVLAKDDSQKDMLGNVMAHLVENIRYAAVLLRPFLTHAPKEIFEQLNINNPQFMEFSSLEQYGVLTESIMVTGQPKPIFPRLDSEAEIAYIKESMQPPATEEEKEEIPSKPQIDIKDFDKVEIKAATIINAEHVKKSDKLLKIQVDLDSEQRQIVSGIAKFYTPDDIIGKKVAVVTNLKPAKLMGQKSEGMILSAEKDGVLTLVSLPSAIPNGAVIK
- Km [1]: 75 µM
- kcat [1]: 5 s⁻¹
- kcat/Km [2]: 70000 M⁻¹ s⁻¹
- kcat/Km [3]: 33000 M⁻¹ s⁻¹
- kcat/Km [4]: 10000 M⁻¹ s⁻¹
- Km [5]: 0.27 µM
- kcat [5]: 0.009 s⁻¹
- Km [6]: 500 µM

B2: Methionine--tRNA ligase (Staphylococcus aureus subsp. aureus MW2), Q8NY00 G54A,A64P (protein)
chain: B1 chain with S54A, A64P
- Km [7]: 1070 µM
- kcat [7]: 1 s⁻¹
- kcat/Km [8]: 1000 M⁻¹ s⁻¹
- Km [9]: 760 µM
- Km [10]: 0.57 µM
- kcat [10]: 0.001 s⁻¹
- kcat/Km [11]: 2000 M⁻¹ s⁻¹
- kcat/Km [12]: 1000 M⁻¹ s⁻¹

B3: Methionine--tRNA ligase (Staphylococcus aureus subsp. aureus MW2), Q8NY00 I57N,G54S (protein)
chain: B1 chain with I57N
- kcat/Km [13]: 5000 M⁻¹ s⁻¹
- Km [14]: 0.41 µM
- kcat [14]: 0.002 s⁻¹
- Km [15]: 765 µM
- kcat/Km [16]: 20000 M⁻¹ s⁻¹
- Km [17]: 360 µM
- kcat [17]: 6 s⁻¹
- kcat/Km [18]: 8000 M⁻¹ s⁻¹

B4: Methionine--tRNA ligase (Staphylococcus aureus subsp. aureus MW2), Q8NY00 I57N,I238F (protein)
chain: B1 chain with S54G, I57N, I238F
- kcat/Km [19]: 74000 M⁻¹ s⁻¹
- kcat/Km [20]: 8000 M⁻¹ s⁻¹
- kcat/Km [21]: 150000 M⁻¹ s⁻¹
- Km [22]: 85 µM
- kcat [22]: 13 s⁻¹
- Km [23]: 1610 µM
- Km [24]: 0.89 µM
- kcat [24]: 0.066 s⁻¹

B5: Methionine--tRNA ligase (Staphylococcus aureus subsp. aureus MW2), Q8NY00 I57N,A247E (protein)
chain: B1 chain with S54G, I57N, A247E
- Km [25]: 2230 µM
- kcat/Km [26]: 5000 M⁻¹ s⁻¹
- Km [27]: 0.45 µM
- kcat [27]: 0.008 s⁻¹
- kcat/Km [28]: 40000 M⁻¹ s⁻¹
- kcat/Km [29]: 18000 M⁻¹ s⁻¹
- Km [30]: 250 µM
- kcat [30]: 11 s⁻¹

B6: Methionine--tRNA ligase (Staphylococcus aureus subsp. aureus MW2), Q8NY00 I57N,V242F (protein)
chain: B1 chain with S54G, I57N, V242F
- Km [31]: 810 µM
- Km [32]: 10 µM
- kcat [32]: 0.124 s⁻¹
- kcat/Km [33]: 700000 M⁻¹ s⁻¹
- kcat/Km [34]: 12000 M⁻¹ s⁻¹
- Km [35]: 20 µM
- kcat [35]: 14 s⁻¹
- kcat/Km [36]: 17000 M⁻¹ s⁻¹
